Data as given in PubChem BioAssay AID463073 (The Scripps Research Institute Molecular Screening Center, 2010).
About 10 (0.5%) of roughly 2,000 compounds were called active.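 The calls were made as follows: active = inhibition above 30%; inactive = the rest.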 For the sample, actives were picked, then their nearest neighbours and some compounds at random. Residues, ends and D or L forms follow the SMILES beside them. *: point of attachment. Boc = CC(C)(C)OC(=O)*

These molecules were tested against Protein-arginine deiminase type-4 (Homo sapiens) (UniProt Q9UM07) (assay: blockers of protein arginine deiminase 4 – biochemical, fluorescence polarization, primary screen (AID 463073;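 also: 0% = PAD4 with DMSO and 100% = wells lacking PAD4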)). Settings: recombinant PAD4, RFA probe fluorescence polarization; at 5 µM; stronger effect = higher value.
Chain of Protein-arginine deiminase type-4 (Homo sapiens) (Q9UM07 whole entry, looked up): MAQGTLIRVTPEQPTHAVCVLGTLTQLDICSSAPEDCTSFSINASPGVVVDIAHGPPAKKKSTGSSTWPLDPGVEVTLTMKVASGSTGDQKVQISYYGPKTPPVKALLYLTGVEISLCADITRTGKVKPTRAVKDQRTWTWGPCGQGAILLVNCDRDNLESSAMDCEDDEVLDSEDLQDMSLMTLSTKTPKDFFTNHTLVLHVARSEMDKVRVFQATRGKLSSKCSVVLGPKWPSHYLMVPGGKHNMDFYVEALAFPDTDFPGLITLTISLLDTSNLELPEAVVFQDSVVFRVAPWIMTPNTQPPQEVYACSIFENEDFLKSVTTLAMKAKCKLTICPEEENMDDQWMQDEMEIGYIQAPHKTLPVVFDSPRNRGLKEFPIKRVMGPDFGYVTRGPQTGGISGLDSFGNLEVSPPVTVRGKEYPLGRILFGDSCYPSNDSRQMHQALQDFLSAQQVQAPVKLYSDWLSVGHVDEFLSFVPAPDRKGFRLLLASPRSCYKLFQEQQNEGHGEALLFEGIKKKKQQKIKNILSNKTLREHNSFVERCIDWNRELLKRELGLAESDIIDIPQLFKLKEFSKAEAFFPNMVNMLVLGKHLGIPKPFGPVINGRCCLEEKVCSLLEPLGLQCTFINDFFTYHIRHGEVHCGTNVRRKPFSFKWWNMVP
Procedure, shortened: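 System: recombinant PAD4. Amount: PAD4 at 2 µM in dispensed buffer, before additions. Doses: single 5 µM final compound concentration. Timing: 30 min 25 °C preincubation, 5 h 37 °C labeling. Benchmarks: wells lacking PAD4 as full-inhibition control. Repeats: single well per compound. Measured by: FP, ex 525 nm, em 598 nm.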

inhibition, inactive:
CC(=O)CCc1c(C)c2cccc(C)c2[nH]c1=O 2.48%, Cc1coc2cc3oc(=O)c(CCC(=O)O)c(C)c3cc12 1.74%, OCC1CCN(Cc2cn(Cc3ccccc3)nc2-c2cc3ccccc3o2)CC1 -3.81%, COc1cc(SC)ccc1C(=O)NC(C)C -4.36%, COc1ccc2oc(=O)c(-c3nc(C)cs3)cc2c1 3.51%, Cc1ccc(C(=O)NCCNC(=O)c2ccccc2)cc1 -2.16%, CC(=O)Oc1ccc(C2OC(=O)c3ccccc3N2C(C)=O)cc1 (centres undefined) 4.61%, Cn1c(=O)[nH]c2nnc(-c3ccc(Cl)c(Cl)c3)nc2c1=O 4.18%, CCOC(=O)C1=C2c3ccc4ccccc4c3CC(C)(C)N2C(=O)C1=O 4.17%, CC(=O)OC[C@H]1O[C@@H](Sc2cccc3cccnc23)[C@H](OC(C)=O)[C@@H](OC(C)=O)[C@H]1OC(C)=O 1.27%, COc1ccc(OC)c(S(=O)(=O)N2CCCc3ccccc32)c1 1.48%, CCNC(=O)c1sc2cc(C)ccc2c1Cl 0.99%, CCOC(=O)C1=C(C)N[C@@]2(O)c3ccccc3C(=O)[C@@]12O 5.29%, CC(C)CC(NC(=O)C1CCCN1C(=O)OC(C)(C)C)C(=O)NCC(N)=O (stereo not drawn) (Boc-Pro-Leu-Gly-NH2; configuration not given here) 0.39%, CC1(C)Cc2ccccc2C(C(Cc2ccccc2)C(N)=O)=N1 (centres undefined) 1.19%, O=C1C2CC=C(Cl)CC2C(=O)N1CCc1c[nH]c2ccccc12 (centres undefined) -0.53%, COc1ccc2c(c1OC)C(=O)OC2C1c2c(cc3c(c2OC)OCO3)CCN1C (centres undefined) 7.1%, CC(=O)OC1c2c(ccc3ccc(=O)oc23)OC(C)(C)C1OC(=O)CC(C)C (centres undefined) 3.34%, NC(=O)[C@@H]1[C@@H]2C(=O)N(c3ccc(F)cc3)C(=O)[C@@H]2[C@H]2C=Cc3ccccc3N21 -1.24%, Cc1nc2cc3ccccc3cc2c(=O)[nH]1 -2.65%, Cn1cc(CN2CCC(C(=O)N3CCCCC3)CC2)c(-c2ccccc2F)n1 4.74%, CC(C)CC(=O)NC(NC(=O)CC(C)C)c1cccc([N+](=O)[O-])c1 -2.91%, CCSC(=O)CCCCCCCCCCCO 3.34%, COc1ccc(O)c(C(=O)/C=C/c2cc3ccccc3o2)c1 0.93%, O=C(NCCc1nc2ccccc2[nH]1)c1cccc(Br)c1 2.09%, COC(=O)[C@H]1[C@H]2C[C@@H]3c4[nH]c5cc(OC)ccc5c4CCN3C[C@H]2C[C@@H](OC(=O)c2ccc(N)cc2)[C@@H]1OC 6.06%, CC(OC(=O)c1cc(=O)[nH]c2ccccc12)C(=O)c1ccccc1 (centres undefined) -0.79%, COc1ccc(C2C3C(C)=NN=C3CC(C)(O)C2C(C)=O)cc1 (centres undefined) -7.27%, COc1ccc(CC(=O)NCC2(c3ccc(OC)c(OC)c3)CCOCC2)cc1 2.08%, CC1(C)CC(=O)C(C2(O)C(=O)Nc3ccccc32)CO1 (centres undefined) 7.91%, O=C(c1ccccc1)N1CCN(C(=O)c2ccccc2)CC1 -0.13%, CC(=O)N1CC23C=CC(CC2CC12CCCCCC2)O3 (centres undefined) 0.84%, COC(=O)c1ccc(CC(=O)c2ccc(O)cc2O)o1 4.18%, O=C1OC(c2ccccc2)=C/C1=C/c1cccs1 -2.45%, CC(C)C[C@H](NC(=O)[C@@H]1Cc2ccccc2CN1C(=O)OC(C)(C)C)C(=O)NCC1CCC(C(=O)O)CC1 (some centres undefined) 0.39%, Cc1cccc(Oc2coc3cc(OC(=O)c4cncc(Br)c4)ccc3c2=O)c1 26.8%, CC(C)OC(=O)c1ccc(NC(=O)c2cncc(Br)c2)cc1 3.13%, CC(C)OC(=O)C1C(=O)CC(C)(O)C(C(=O)OC(C)C)C1c1cccc(O)c1 (centres undefined) 2.73%, CC(=O)[C@@]1(O)CC[C@H]2[C@@H]3C[C@H](C)C4=CC(=O)C=C[C@]4(C)[C@@]3(F)[C@@H](O)C[C@@]21C -5.68%, COCCOC(=O)C1=C(N)OC2=C(C(=O)CCC2)C1c1cccnc1 (centres undefined) 1.53%, COc1ccc2c(c1)C(=O)CC(c1ccccc1F)O2 (centres undefined) -3.92%, N#CCC(N)=C(C#N)C#N 0.67%, CC(C)Cc1cc(C(=O)N2CCC(N3CCC(C(=O)N4CCCC4)CC3)CC2)n[nH]1 1.19%, CC(=O)N1CCN(c2ccc(OC[C@H]3CO[C@](Cn4ccnc4)(c4ccc(Cl)cc4Cl)O3)cc2)CC1 6.45%, O=C(c1ccc(-c2ccccc2)c(F)c1)C1CCCN(C(=O)c2cncs2)C1 (centres undefined) 3.12%, COc1ccc(C2NCCC3(O)CCCCC23)c(OC)c1OC (centres undefined) -0.4%, C#C[C@]1(O)CC[C@H]2[C@@H]3CCC4=C(CCC(=O)C4)[C@H]3CC[C@@]21C 0.19%, Cc1ncc([N+](=O)[O-])n1CCO -2.21%, O=C1Cc2ccccc2C(c2ccccc2)N1 (centres undefined) 0.84%
